Article PMC6045394 (ACS Omega, 2017)

Key:
[1] = test system: P. falciparum chloroquine-resistant (W2) strain; assay: In vitro schizonticidal activity, ELISA antiHRPII assay; type: cell-based, Plasmodium falciparum; settings: for SI (selectivity index) P.f. W2: SI = IC50 WI-26-VA4/IC50 P. falciparum strain W2
Outline: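 W2 parasites grown in human erythrocytes in RPMI 1640 with human plasma, sorbitol-synchronized, plated at 0.05% parasitemia and 1.5% hematocrit. Triplicate drug dilutions for 72 h, freeze-thaw, anti-HRPII ELISA; IC50 is the mean of three assays. WI-26-VA4 fibroblasts: 1:10 serial dilutions (0.1% DMSO), 48 h, MTT read at 550 nm, triplicate. SI = fibroblast IC50 / W2 IC50.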

[2] = test system: P. falciparum chloroquine-sensitive (3D7) strain; assay: In vitro schizonticidal activity, ELISA antiHRPII assay; type: cell-based, Plasmodium falciparum; settings: for IC50: Plasmodium falciparum, 3D7, 72 h, read-out: IC50 (μM) ± SD P.f. 3D7
[3] = test system: human lung fibroblast cell line WI-26-VA4; assay: In vitro cytotoxicity test, MTT colorimetric assay; type: cell-based; settings: WI26VA4, 48 h, read-out: IC50 (μM) ± SD Wi-26VA4
[4] = test system: RKO-AS45-1 human cell line; assay: Alkaline comet assay; type: cell-based; settings: 17.7 μM vs 2.5 μM
[5] = test system: RKO-AS45-1 human cell line; assay: CBMN; type: cell-based; settings: 2.5 to 17.7 μM
[6] = test system: S. typhimurium strain TA98; assay: Ames/Salmonella mutagenicity assay; type: cell-based, Salmonella typhimurium; settings: with and without metabolic activation (S9), 16.7 to 77.5 μM
Outline: (§1)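 Microsuspension protocol: overnight cultures (1 × 10^9 cells/mL) concentrated 10× by centrifugation, then exposed to five concentrations (TA100 6.7–30.9 μM; TA98 16.7–77.5 μM), with or without S9, 90 min at 37 °C. Plated in histidine/biotin top agar on minimal glucose agar; his+ revertants counted after 48 h at 37 °C. DMSO negative control; MI = treated/control revertants, MI ≥ 2 mutagenic.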

[7] = test system: S. typhimurium strain TA100; assay: Ames/Salmonella mutagenicity assay; type: cell-based, Salmonella typhimurium; settings: with and without metabolic activation (S9), 6.7 to 30.9 μM
Outline: as §1

Row | Structure (SMILES) | SI (selectivity index) P.f. W2 [1] | IC50 [2] [µM] | IC50 [3] [µM] | increase of in vitro antimalarial activity compared to compound 5c ([1]; P. falciparum W2) [fold] | SI (selectivity index) P.f. 3D7 ([2]; SI = IC50 WI-26-VA4/IC50 P. falciparum strain 3D7) | genotoxic concentration relative to IC50 against P. falciparum [4] | nuclear division index (NDI) [5] | frequency of micronuclei ([5]; 3 h exposure) | induction of gene mutations (Ames) [6] | induction of gene mutations (Ames) [7]
1 | CCN(CC)CCCC(C)Nc1ccnc2cc(Cl)ccc12 (stereo not shown) [CQ, chloroquine, reference compound] | >250 | 0.18 ± 0.05 | > 100 | – | – | – | – | – | – | –
2 | FCCCCCCCCCCOCCCc1cccnc1 [Compound 7, 3-(3-((10-Fluorodecyl)oxy)propyl)pyridine] | 11.2 | 2.3 ± 0.15 | 28.2 ± 3.7 | 5.8 | 12.2 | about seven times higher | None of the concentrations assessed affected the nuclear division index (NDI) values | altered only at concentrations higher than the IC50 | not able to induce gene mutations | not able to induce gene mutations
